Test results from ChEMBL document CHEMBL3091382, “The chemical synthesis and cytotoxicity of new sulfur analogues of 2-methoxy-lysophosphatidylcholine” (Bioorg Med Chem Lett, 2013).

How the values were obtained:
[1] = Cytotoxicity against mouse betaTC3 cells assessed as cellular membrane damage at 25 uM after 24 hrs by LDH release assay; type: cell-based; conditions: beta-tc3, 24 h
Method in brief: (§1)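 βTC-3 insulinoma cells seeded at 10,000 per well and cultured 24 or 48 h, then exposed to compound for 24 h. LDH in the medium measured as a marker of membrane damage. Release expressed as percentage of that from cells given methanol alone. Mean ± SD, n = 4; significance taken at p < 0.05.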

[2] = Cytotoxicity against mouse betaTC3 cells assessed as cellular membrane damage at 10 uM after 24 hrs by LDH release assay; type: cell-based; conditions: beta-tc3, 24 h; method in brief: as §1
[3] = Cytotoxicity against mouse betaTC3 cells assessed as cell viability at 25 uM after 48 hrs by MTT assay relative to control; type: cell-based, Beta-TC3; conditions: read-out: Activity
Method in brief: (§2)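 βTC-3 insulinoma cells seeded at 10,000 per well and cultured 24 and 48 h before exposure to natural LPC species or 2-methoxy sulfur analogues at 10 or 25 µM. Incubation for 24 or 48 h. Viability measured by MTT colorimetric assay and expressed as % of untreated cells, mean ± SD of four independent experimental repeats.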

[4] = Cytotoxicity against mouse betaTC3 cells assessed as cell viability at 25 uM after 24 hrs by MTT assay relative to control; type: cell-based, Beta-TC3; conditions: read-out: Activity; method in brief: as §2
[5] = Cytotoxicity against mouse betaTC3 cells assessed as cell viability at 10 uM after 48 hrs by MTT assay relative to control; type: cell-based, Beta-TC3; conditions: read-out: Activity; method in brief: as §2
[6] = Cytotoxicity against mouse betaTC3 cells assessed as cell viability at 10 uM after 24 hrs by MTT assay relative to control; type: cell-based, Beta-TC3; conditions: read-out: Activity; method in brief: as §2

**Q.** For `CCCCCCCCCCCCCCCC(=O)OC[C@@H](O)COP(=O)([O-])OCC[N+](C)(C)C`, which Activity [1] is on record?
**A.** 16.8%

**Q.** And the Activity [2]?
**A.** Toxic

**Q.** What about the viability at 48 h, 25 µM [3] of the same compound?
**A.** 20.1%

**Q.** What about the viability at 24 h, 25 µM [4] of the same compound?
**A.** 29.7%

**Q.** And the viability at 48 h, 10 µM [5]?
**A.** 59.8%

**Q.** What about the viability at 24 h, 10 µM [6] of the same compound?
**A.** 73.1%

**Q.** With `CCCCCCCCCCCCCCCCCC(=O)OC[C@@H](O)COP(=O)([O-])OCC[N+](C)(C)C` as the compound, how does the Activity [2] read?
**A.** Toxic

**Q.** And the viability at 48 h, 25 µM [3]?
**A.** 29.5%

**Q.** And the viability at 24 h, 25 µM [4]?
**A.** 38.7%

**Q.** What about the viability at 48 h, 10 µM [5] of the same compound?
**A.** 59.3%

**Q.** And the viability at 24 h, 10 µM [6]?
**A.** 88.8%

**Q.** Which Activity [1] does the source give for `CCCCCCCC/C=C\CCCCCCCC(=O)OC[C@@H](O)COP(=O)([O-])OCC[N+](C)(C)C` here?
**A.** 9.04%

**Q.** And the viability at 48 h, 25 µM [3]?
**A.** 68.5%

**Q.** What about the viability at 24 h, 25 µM [4] of the same compound?
**A.** 81.1%

**Q.** What about the viability at 48 h, 10 µM [5] of the same compound?
**A.** 93.4%

**Q.** What about the viability at 24 h, 10 µM [6] of the same compound?
**A.** 130%

**Q.** For `CCCCCCCCCCCCCC(=O)OCC(COP(=O)([S-])OCC[N+](C)(C)C)OC` (mixture of isomers), which viability at 48 h, 25 µM [3] is on record?
**A.** 41.1%

**Q.** What about the viability at 24 h, 25 µM [4] of the same compound?
**A.** 73.7%

**Q.** And the viability at 48 h, 10 µM [5]?
**A.** 101%

**Q.** And the viability at 24 h, 10 µM [6]?
**A.** 112%

**Q.** Which viability at 48 h, 25 µM [3] does the source give for `CCCCCCCCCCCCCCCCCC(=O)OCC(COP(=O)([S-])OCC[N+](C)(C)C)OC` (mixture of isomers) here?
**A.** 50.9%

**Q.** And the viability at 24 h, 25 µM [4]?
**A.** 82.9%

**Q.** And the viability at 48 h, 10 µM [5]?
**A.** 61.4%

**Q.** And the viability at 24 h, 10 µM [6]?
**A.** 90.3%

**Q.** For `CCCCCCCCCCCC(=O)OCC(COP(=O)([S-])OCC[N+](C)(C)C)OC` (racemic), which viability at 48 h, 25 µM [3] is on record?
**A.** 71.1%

**Q.** What about the viability at 24 h, 25 µM [4] of the same compound?
**A.** 90.7%

**Q.** What about the viability at 48 h, 10 µM [5] of the same compound?
**A.** 106%

**Q.** What about the viability at 24 h, 10 µM [6] of the same compound?
**A.** 90.2%

**Q.** What does the source list for `CCCCCCCCCCCCCCCC(=O)OCC(COP(=O)([S-])OCC[N+](C)(C)C)OC` (racemic)?
**A.** viability at 48 h, 25 µM [3]: 44.2%; viability at 24 h, 25 µM [4]: 60.4%; viability at 48 h, 10 µM [5]: 87.7%; viability at 24 h, 10 µM [6]: 105%

**Q.** Which viability at 48 h, 25 µM [3] does the source give for `CCCCCCCC/C=C\CCCCCCCC(=O)OCC(COP(=O)([S-])OCC[N+](C)(C)C)OC` (racemic) here?
**A.** 133%

**Q.** And the viability at 24 h, 25 µM [4]?
**A.** 144%

**Q.** And the viability at 48 h, 10 µM [5]?
**A.** 92.4%

**Q.** And the viability at 24 h, 10 µM [6]?
**A.** 121%

**Q.** Which viability at 48 h, 25 µM [3] does the source give for `CCCCCCCCCCCC(=O)OCC(COP(=S)([S-])OCC[N+](C)(C)C)OC` (racemic) here?
**A.** 41.8%

**Q.** What about the viability at 24 h, 25 µM [4] of the same compound?
**A.** 83.7%

**Q.** What about the viability at 48 h, 10 µM [5] of the same compound?
**A.** 98.2%

**Q.** And the viability at 24 h, 10 µM [6]?
**A.** 87.1%

**Q.** Which viability at 48 h, 25 µM [3] does the source give for `CCCCCCCCCCCCCC(=O)OCC(COP(=S)([S-])OCC[N+](C)(C)C)OC` (racemic) here?
**A.** 35.8%

**Q.** And the viability at 24 h, 25 µM [4]?
**A.** 64.7%

**Q.** What about the viability at 48 h, 10 µM [5] of the same compound?
**A.** 87.9%

**Q.** What about the viability at 24 h, 10 µM [6] of the same compound?
**A.** 104%

**Q.** With `CCCCCCCCCCCCCCCC(=O)OCC(COP(=S)([S-])OCC[N+](C)(C)C)OC` (racemic) as the compound, how does the viability at 48 h, 25 µM [3] read?
**A.** 37.4%

**Q.** What about the viability at 24 h, 25 µM [4] of the same compound?
**A.** 58.7%

**Q.** What about the viability at 48 h, 10 µM [5] of the same compound?
**A.** 100%

**Q.** What about the viability at 24 h, 10 µM [6] of the same compound?
**A.** 112%

**Q.** Which viability at 48 h, 25 µM [3] does the source give for `CCCCCCCCCCCCCCCCCC(=O)OCC(COP(=S)([S-])OCC[N+](C)(C)C)OC` (racemic) here?
**A.** 38.9%

**Q.** What about the viability at 24 h, 25 µM [4] of the same compound?
**A.** 63.1%

**Q.** What about the viability at 48 h, 10 µM [5] of the same compound?
**A.** 96.8%

**Q.** What about the viability at 24 h, 10 µM [6] of the same compound?
**A.** 85.8%

**Q.** With `CCCCCCCC/C=C\CCCCCCCC(=O)OCC(COP(=S)([S-])OCC[N+](C)(C)C)OC` (racemic) as the compound, how does the viability at 48 h, 25 µM [3] read?
**A.** 112%

**Q.** What about the viability at 24 h, 25 µM [4] of the same compound?
**A.** 111%

**Q.** And the viability at 48 h, 10 µM [5]?
**A.** 95.9%

**Q.** And the viability at 24 h, 10 µM [6]?
**A.** 90.5%

**Q.** For `CCCCCCCCCCCC(=O)OC[C@@H](O)COP(=O)([O-])OCC[N+](C)(C)C` [LYSOPHOSPHATIDYLCHOLINE], which Activity [1] is on record?
**A.** 16.8%

**Q.** What about the viability at 48 h, 25 µM [3] of the same compound?
**A.** 67.1%

**Q.** And the viability at 24 h, 25 µM [4]?
**A.** 83%

**Q.** And the viability at 48 h, 10 µM [5]?
**A.** 86.1%

**Q.** What about the viability at 24 h, 10 µM [6] of the same compound?
**A.** 106%

**Q.** Which Activity [2] does the source give for `CCCCCCCCCCCCCC(=O)OC[C@@H](O)COP(=O)([O-])OCC[N+](C)(C)C` [LYSOPHOSPHATIDYLCHOLINE] here?
**A.** Toxic

**Q.** What about the viability at 48 h, 25 µM [3] of the same compound?
**A.** 7.5%

**Q.** And the viability at 24 h, 25 µM [4]?
**A.** 26.3%

**Q.** What about the viability at 48 h, 10 µM [5] of the same compound?
**A.** 53.1%

**Q.** And the viability at 24 h, 10 µM [6]?
**A.** 75.5%
